Laboratory results published in PubChem BioAssay AID871 (The Scripps Research Institute Molecular Screening Center, 2007).
Among all 190,000 compounds or so, about 1,800 (0.95%) were called active.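 How the source made its calls: active means activation above the screen-wide mean of compound activation plus 3 SD (cut at about 130% in these data); inactive means the rest.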 This excerpt belongs to a sample that is enriched for actives.

Experiment: IL-6 driven STAT3 reporter potentiators, primary screen, U3A cells, luciferase, luminescence, MLSCN library (AID 871);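 further: 0% = background luminescence of wells with medium and substrate only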
Details: IL-6 STAT3-luciferase reporter, at 5.6 µM, hits give high values, 100% = signal with IL-6 EC80 alone
In short: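 Test system: human U3A cells carrying STAT3-luciferase construct; control set: IL-6-only wells as 100% reference; timing: compound pre-incubation 1 h before IL-6, then 6 h stimulation at 37 °C; also added: IL-6 stimulus at 33 ng/mL final; evaluation: % activation versus median of IL-6-stimulated wells; detection: reporter luminescence signal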

Activation (% of control), inactive:
Cc1cc(OC(=O)c2ccccc2)c([N+](=O)[O-])c(=O)[nH]1 106%
Cc1ccc(Cn2c(C)nc3c(c2=O)c2nc4ccccc4nc2n3Cc2ccco2)cc1 107%
Cc1ccc(NC(=O)c2cc(-c3ccc(C)o3)nc3ccccc23)nc1 104%
Cc1cccc(N2CCN(c3ccc(NC(=O)/C=C\C(=O)O)cc3)CC2)c1 100%
COc1cccc(NC(=S)NCc2ccccn2)c1 106%
CCC(C(=O)Nc1ccc2c(c1)OCCO2)c1ccccc1 (centres undefined) 93.2%
c1ccc(-c2nnc(SCc3nc4ccccc4[nH]3)o2)cc1 109%
COc1ccc(C=Nc2cccc3ncccc23)cc1 109%
Cn1cccc1-c1nc2ccccc2n1C 89.2%
O=[N+]([O-])c1cccc(Nc2c3ccccc3nc3ccccc23)c1 109%
COc1ccccc1CN(C)c1nnnn1-c1ccccc1 99.5%
O=C(CSc1nnc(-c2c[nH]c3ccccc23)o1)c1ccccc1 106%
O=C(/C=C/c1ccc(F)cc1)NCCNC(=O)/C=C/c1ccc(F)cc1 95%
CCN1CCC(=NNC(=O)c2ccc(C)c([N+](=O)[O-])c2)CC1 107%
Cc1nccn1CCCNC(=O)CC1C(=O)NCCN1Cc1ccc(Cl)c(F)c1 (centres undefined) 100%
O=C(CC1SCCNC1=O)Nc1ccc(Cl)cc1 (centres undefined) 105%
C[n+]1ccc(/C=C/c2c[nH]c3ccccc23)cc1 115%
CN1CCN(CCCCOc2ccccc2-c2ccccc2)CC1 96.6%
CCOC(=O)C1(Cc2cccc(OC)c2)CCN(C(C)COC)CC1 (centres undefined) 108%
O=C(NC1CCCCC1)N1CCc2[nH]c3ccccc3c2C1 96%
CSc1ccccc1C(=O)NCc1ccccc1 108%
CCNC(=O)COC(=O)CCNC(=O)c1cccc(C)c1 102%
COc1cc2c(cc1/C=C1/NC(=O)N(c3ccccc3)C1=O)OCO2 88.5%
COc1ccc(OC)c(S(=O)(=O)Nc2ccccc2F)c1 96.8%
COc1cccc(-n2cc3c(c2-c2ccccc2)c(=O)n(C)c(=O)n3C)c1 110%
NC(=O)Cn1nc([N+](=O)[O-])nc1Oc1ccc(Br)cc1 93.7%
CC(=O)NC1(c2ccc(F)cc2)CCN(C(=O)c2c(F)cccc2F)CC1 104%
COc1ccccc1CC(=O)Nc1ccc([N+](=O)[O-])cc1OC 99.8%
NS(=O)(=O)c1ccc(NC(=O)COC(=O)CCc2c[nH]c3ccccc23)cc1 108%
CCOc1ccc(-n2c(O)c(/C=N/c3ccnn3Cc3ccncc3)c3ccccc3c2=O)cc1 105%
Cc1cc(O)ccc1-c1cnc2ccccc2n1 102%
COc1ccc2nc(Nc3nc4cc5c(cc4s3)OCCO5)sc2c1 93.3%
CSCCC(Nc1nc2ccccc2s1)C(=O)O (centres undefined) 99.7%
CC(C)C(=O)Nc1cccc(NC(=O)c2ccc([N+](=O)[O-])cc2Cl)c1 106%
COc1ccc(/C=C(\NC(=O)c2ccc(OC)c(OC)c2)C(=O)NCCc2c[nH]c3ccccc23)cc1 112%
Cc1c(CCO)c(=O)n(-c2ccccc2)n1S(=O)(=O)c1ccc(F)cc1 100%
CCC(C)NC(=O)CN(C1CCCCC1)S(C)(=O)=O (centres undefined) 105%
CCC1C(=O)c2ccccc2N(C)C1=O (centres undefined) 110%
CCN(CCn1cccn1)C(=O)CC1C(=O)NCCN1Cc1cccc(OC)c1OC (centres undefined) 106%
CCCC(=O)N=c1sc2cccc(F)c2n1C 113%
CC1CCC2(CC1)NC(=O)N(Cc1nnc(-c3cccs3)o1)C2=O (centres undefined) 96.4%
CCc1ccc2ncc(C(=O)c3ccccc3)c(N3CCOCC3)c2c1 110%
O=C(CSc1ccccc1F)NC1CCS(=O)(=O)C1 (centres undefined) 95.7%
Cc1ccnc(NC(=O)Cn2ccc([N+](=O)[O-])n2)c1 96.1%
COc1cccc(C(=O)Nc2ccc(N3CCCC3)cc2)c1 90.1%
Cc1cccc(N=Nc2c(C)[nH]n(-c3ccccc3)c2=O)c1 122%
c1ccc(C2c3[nH]c4ccccc4c3CCN2Cc2cccn2-c2cccnc2)nc1 (centres undefined) 94%
CC(=O)c1c(C)[nH]c(C(=O)Nc2cc(S(=O)(=O)N(C)C)ccc2C)c1C 90.9%
Cc1noc(/C=C/c2ccco2)c1S(=O)(=O)N1CCC(C(=O)N2CCc3ccccc32)CC1 104%
O=C(COC(=O)c1ccccc1)Nc1cccc(S(=O)(=O)N2CCOCC2)c1 101%
NS(=O)(=O)c1cccc(NC(=O)CN2CCCc3ccccc32)c1 106%
NC(=O)CC[C@@H]1NC(=O)[C@H](CO)NC(=O)c2cc([N+](=O)[O-])cc(I)c2NCC[C@@H](C(N)=O)NC1=O 95.5%
COC(=O)c1[nH]c2ccc(Br)cc2c1NC(=O)Oc1ccccc1 102%
CC(C)CCN1C(=O)c2ccc(C(=O)Nc3cccc(S(N)(=O)=O)c3)cc2C1=O 93.1%
Cc1nc(C)c(C(=O)Nc2ccc(C)c(F)c2)o1 92.3%
O=C1NC2(CCCCCC2)C(=O)N1CCS(=O)(=O)Oc1ccccc1 104%
COc1cc2c(cc1OC)CN(C(=O)c1ccc(S(=O)(=O)N3CCCCCC3)cc1)CC2 92.7%
CN1C(=O)/C(=N/OC(=O)c2ccccc2Br)c2ccccc21 100%
COc1cc(NS(=O)(=O)c2ccc(NC(=O)c3ccc(S(=O)(=O)N4CCCCC4)cc3)cc2)ncn1 97.5%
CCc1c(C)nc2c(OC)cccc2c1Cl 101%
COc1cccc2c1CCC(NC(C)=O)C2=O (centres undefined) 104%
COc1ccc(N2C(=O)CC(Nc3ccc(F)cc3)C2=O)c([N+](=O)[O-])c1 (centres undefined) 92.9%
Cn1c(=NC(=O)c2cnccn2)sc2ccccc21 83.8%

Activation (% of control), active:
Cc1cccc(N(CC(=O)N=Nc2c(O)[nH]c3ccccc23)S(C)(=O)=O)c1C 140%
Cc1sc2ncnc(Sc3nc4ccccc4s3)c2c1C 135%
Cc1ccc(OCc2nnc(SC3CCc4ccccc4C3=O)n2C)cc1 (centres undefined) 144%
Cc1ccc(Nc2nc(-c3sc(NC(=O)c4ccccc4)nc3C)cs2)cc1 138%
COc1ccccc1-c1nnc(NC(=O)c2ccc3ncsc3c2)o1 146%
CCOC(=O)N1CCN(CC(=O)Nc2cc(C)nn2-c2nc3ccccc3s2)CC1 162%
Cn1c(=NC(=O)c2ccco2)sc2cccc(F)c21 144%
CCSc1nnc(-c2cc3c(s2)-c2ccccc2CC3)o1 173%
Cc1ccc(NC(=O)c2cc([N+](=O)[O-])ccc2Cl)c(O)c1 138%
CCOc1ccc(C2c3[nH]c4ccccc4c3CCN2Cc2cn(CC)nc2C)cc1 (centres undefined) 140%
Cn1nc(-c2ccc(Cl)cc2)c2cc(C(=O)NCc3ccco3)sc21 158%
CCOC(=O)C1CCN(c2ncnc3c2oc2ccc(Br)cc23)CC1 141%
CCOC(=O)CN(C)Cc1c[nH]c2ccccc12 137%
COC(=O)c1[nH]c2ccccc2c1NS(=O)(=O)c1ccc(OC)cc1OC 149%
Cc1ccc(-c2cc(C(=O)Nc3nn[nH]n3)c3ccccc3n2)c(C)c1 140%
COc1cc(OC)cc(C(=O)N[C@H](C(=O)Nc2nc3ccccc3[nH]2)C(C)C)c1 148%
